Data published in ChEMBL document CHEMBL1629645 (Antimicrob Agents Chemother, 2009).
Converted amounts (≈) assume the structure as drawn. The source made the active and inactive calls. The rule behind the calls is not given here.

How the values were obtained:
Staphylococcus aureus [1] = experiment: Antibacterial activity against 1 x10'6 to 5 x10^6 CFU/ml methicillin-resistant Staphylococcus aureus ATCC 43300 assessed as log decrease in bacterial count at 4 times MIC after 6 hrs by time kill study; format: functional
In short: (§1)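 MRSA inoculum of 1 × 10^6 to 5 × 10^6 CFU/ml in 10 ml Mueller-Hinton broth. Drug at 1× and 4× MIC; drug-free growth control. Incubated at 37°C. Aliquots plated on Mueller-Hinton agar at 0, 6 and 24 h. Quantification limit 200 CFU/ml. Mean log10 CFU/ml reduction ± SD.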

Staphylococcus aureus [2] = experiment: Antibacterial activity against methicillin-resistant Staphylococcus aureus ATCC 43300 by macrodilution method; format: functional
In short: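 Broth macrodilution MIC in Mueller-Hinton broth per CLSI. Inoculum 1 × 10^5 to 5 × 10^5 CFU/ml. Ten twofold drug dilutions, 18 h at 37°C without shaking. MIC is the lowest concentration with no visible growth. Triplicate.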

Staphylococcus aureus [3] = experiment: Antibacterial activity against methicillin-resistant Staphylococcus aureus ATCC 43300 infected in Albino guiena pig assessed as decrease in planktonic bacterial counts in cage fluid at 12.5 mg/kg measured on day 4 postinfection; format: functional
In short: (§2)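 Guinea pig subcutaneous cage model infected with 2 × 10^4 CFU MRSA. Intraperitoneal dosing every 12 h for 4 days, starting day 1. Cage-fluid CFU counted on day 1, day 4 (before last dose) and day 10. Δlog10 CFU/ml is day 4 or day 10 minus day 1. Quantification limit 1,000 CFU/ml; negatives set to 3 log10. Median and IQR.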

[4] = Cmax in cage fluid of Albino guiena pig at 12.5 mg/kg, ip after 12 hrs; format: ADME, organism-based, Cavia porcellus, Interstitial fluid; set-up: dose 12.5 mg/kg, route intraperitoneal; conditions: guinea pig
[5] = Tmax in cage fluid of Albino guiena pig at 12.5 mg/kg, ip; format: ADME, organism-based, Cavia porcellus; set-up: dose 12.5 mg/kg, route intraperitoneal; conditions: guinea pig
Staphylococcus aureus [6] = experiment: Antibacterial activity against 1 x10'6 to 5 x10^6 CFU/ml methicillin-resistant Staphylococcus aureus ATCC 43300 assessed as bacterial regrowth after 24 hrs by time kill study; format: functional, organism-based; in short: as §1
Staphylococcus aureus [7] = experiment: Antibacterial activity against 1 x10'6 to 5 x10^6 CFU/ml methicillin-resistant Staphylococcus aureus ATCC 43300 assessed as log decrease in bacterial count at MIC after 6 hrs by time kill study; format: functional; in short: as §1
Staphylococcus aureus [8] = experiment: Antibacterial activity against methicillin-resistant Staphylococcus aureus ATCC 43300 during logarithmic growth phase by macrodilution method; format: functional
Staphylococcus aureus [9] = experiment: Antibacterial activity against methicillin-resistant Staphylococcus aureus ATCC 43300 infected in Albino guiena pig assessed as decrease in planktonic bacterial counts in cage fluid at 12.5 mg/kg after measured on day 10 postinfection; format: functional; in short: as §2
Staphylococcus aureus [10] = experiment: Antibacterial activity against methicillin-resistant Staphylococcus aureus ATCC 43300 during stationary growth phase by macrodilution method; format: functional
Staphylococcus aureus [11] = experiment: Antibacterial activity against methicillin-resistant Staphylococcus aureus ATCC 43300 infected in Albino guiena pig assessed as no. of culture-negative cage fluid samples at 12.5 mg/kg measured on day 10 postinfection; format: functional
In short: (§3)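 Same guinea pig cage infection and intraperitoneal 4-day, twice-daily regimen. Cage fluid cultured on day 4 and day 10. Result is the number of cage fluid samples without detectable MRSA growth over the total cages per group.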

Staphylococcus aureus [12] = experiment: Antibacterial activity against methicillin-resistant Staphylococcus aureus ATCC 43300 infected in Albino guiena pig assessed as no. of culture-negative cage fluid samples at 12.5 mg/kg measured on day 4 postinfection; format: functional; in short: as §3
Staphylococcus aureus [13] = experiment: Antibacterial activity against 1 x10'6 to 5 x10^6 CFU/ml methicillin-resistant Staphylococcus aureus ATCC 43300 assessed as percent resistant isolates at MIC after 24 hrs by time kill study; format: functional
[14] = AUC (0 to 24 hrs) in cage fluid of Albino guiena pig at 12.5 mg/kg, ip; format: ADME, organism-based, Cavia porcellus; set-up: time < 24 hr, dose 12.5 mg/kg, route intraperitoneal; conditions: guinea pig
[15] = Cmin in cage fluid of Albino guiena pig at 12.5 mg/kg, ip after 12 hrs; format: ADME, organism-based, Cavia porcellus; set-up: dose 12.5 mg/kg, route intraperitoneal; conditions: guinea pig, read-out: Cmin

CO[C@H]1/C=C/O[C@@]2(C)Oc3c(C)c(O)c4c(O)c(c(/C=N/N5CCN(C)CC5)c(O)c4c3C2=O)NC(=O)/C(C)=C\C=C\[C@H](C)[C@H](O)[C@@H](C)[C@@H](O)[C@@H](C)[C@H](OC(C)=O)[C@@H]1C [RIFAMPIN]
log10CFU/ml (Staphylococcus aureus [1]): 0.5 | MIC (Staphylococcus aureus [2]): 0.01 µg/mL (≈ 0.0122 µM) | log10CFU/ml (Staphylococcus aureus [3]): 3.1 | Cmax [4]: 1000 ng/mL | Tmax [5]: 2.1 h | Activity (Staphylococcus aureus [6]): inactive | log10CFU/ml (Staphylococcus aureus [7]): 0.5 | MBC (Staphylococcus aureus [8]): 0.08 µg/mL (≈ 0.0972 µM) | log10CFU/ml (Staphylococcus aureus [9]): <3 | MBC (Staphylococcus aureus [10]): 2.5 µg/mL (≈ 3.04 µM) | Activity (Staphylococcus aureus [11]): 92% | Activity (Staphylococcus aureus [12]): 50% | Activity (Staphylococcus aureus [13]): 94% | AUC(0-t) at 24 h [14]: 4600 ng·h/mL | concentration at 12 h [15]: 100 ng/mL
